Where two headings read alike, the source gives them in different places.
System: P. carinii
Assay: ATP bioassay, anti-Pneumocystis activity
Type: cell-based, Pneumocystis carinii
Conditions: for IC50: Pneumocystis carinii
How it was run: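 Rat-lung P. carinii (male CD rats, methylprednisolone-immunosuppressed), cryopreserved, thawed, held at 5 × 10^7 nuclei/ml in RPMI-1640 + 20% calf serum, 37 °C, 5% CO2. Screen at 100 µg/ml; titrated if ATP fell ≥50%. Luciferin-luciferase ATP at 6, 24, 48, 72 h. Triplicate wells, 3 assays, 2 batches. Ampicillin 10 µg/ml and pentamidine 1 µg/ml controls. IC50: linear regression, % ATP decrease vs log concentration.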

[1] = 72 h, read-out: IC50 (µg/ml) ± SD for P. carinii

Compound	IC50 [1] [µg/mL]	IC50 (read-out: Activity ranking) [µg/mL]	Activity ranking (ranking based on IC50 in µg/ml)	IC50 (72 h) [nM]
CN(CCOc1ccc(C(=N)N)cc1)CCOc1ccc(C(=N)N)cc1.Cl.Cl [compound 1, 1,5-Bis(4-amidinophenoxy)-N-methyl-3-azapentane trihydrochloride]	0.82 ± 0.44	0.1 to 0.99		
COc1cc(C(=N)N)ccc1OCCN(C)CCOc1ccc(C(=N)N)cc1OC.Cl.Cl [compound 2, 1,5-Bis(4-amidino-2-methoxyphenoxy)-N-methyl-3-azapentane]	2.1 ± 1.24	1 to 9.99		
COc1cc(C(=N)N)cc(OC)c1OCCN(C)CCOc1c(OC)cc(C(=N)N)cc1OC.Cl.Cl [compound 3, 1,5-Bis(4-amidino-2,6-dimethoxyphenoxy)-N-methyl-3-azapentane trihydrochloride]	45.2 ± 16.9	10 to 49.9		
CN(CCCCCN(C)c1ccc(C(=N)N)cc1)c1ccc(C(=N)N)cc1.Cl.Cl [compound 4]	1.02 ± 0.51	1 to 9.99		
Cl.Cl.N=C(N)c1ccc(NCCOCCNc2ccc(C(=N)N)cc2)cc1 [compound 5]	0.47 ± 0.09	0.1 to 0.99		
Cl.Cl.N=C(N)c1ccc(OCCOCCOc2ccc(C(=N)N)cc2)cc1 [compound 6]	0.96 ± 0.32	0.1 to 0.99		
COc1cc(C(=N)N)ccc1OCCOCCOc1ccc(C(=N)N)cc1OC.Cl.Cl [compound 7, 1,5-Bis(4-amidino-2-methoxyphenoxy)-3-oxapentane dihydrochloride]	2 ± 1.65	1 to 9.99		
COc1cc(C(=N)N)cc(OC)c1OCCOCCOc1c(OC)cc(C(=N)N)cc1OC.Cl.Cl [compound 8, 1,5-Bis(4-amidino-2,6-dimethoxyphenoxy)-3-oxapentane dihydrochloride]	7.66 ± 1.67	1 to 9.99		
COc1cc(C(=N)N)cc(OC)c1OCCCCCOc1c(OC)cc(C(=N)N)cc1OC.Cl.Cl [compound 9, 1,5-Bis(4-amidino-2,6-dimethoxyphenoxy)pentane dihydrochloride]	1.68 ± 0.37	1 to 9.99		
Cl.Cl.N=C(N)c1ccc(OCCSCCOc2ccc(C(=N)N)cc2)cc1 [compound 10, 1,5-Bis(4-amidinophenoxy)-3-thiapentane dihydrochloride]	0.52 ± 0.04	0.1 to 0.99		
Cl.Cl.N=C(N)c1ccc(OCCN(CCOc2ccc(C(=N)N)cc2)S(=O)(=O)c2ccccc2)cc1 [compound 11, N,N-Bis[2(4-amidinophenoxy)ethyl]benzenesulfonamide dihydrochloride]	0.81 ± 0.12	0.1 to 0.99	marked	
COc1cc(C(=N)N)ccc1OCCN(CCOc1ccc(C(=N)N)cc1OC)S(=O)(=O)c1ccccc1.Cl.Cl [compound 12, N,N-Bis[2(4-amidino-2-methoxyphenoxy)ethyl]benzenesulfonamide dihydrochloride]	1.8 ± 0.76	1 to 9.99		
COc1cc(C(=N)N)cc(OC)c1OCCN(CCOc1c(OC)cc(C(=N)N)cc1OC)S(=O)(=O)c1ccccc1.Cl.Cl [compound 13, N,N-Bis[2(4-amidino-2,6-dimethoxyphenoxy)ethyl]-benzenesulfonamide]	3.13 ± 0.99	1 to 9.99		
COc1cc(C(=N)N)ccc1OCCN(CCOc1ccc(C(=N)N)cc1OC)S(=O)(=O)c1ccc(NC(C)=O)cc1.Cl.Cl [compound 15, N,N-Bis[2(4-amidino-2-methoxyphenoxy)ethyl]-4-acetamidobenzenesulfonamide]	2.59 ± 0.83	1 to 9.99		
COc1cc(C(=N)N)cc(OC)c1OCCN(CCOc1c(OC)cc(C(=N)N)cc1OC)S(=O)(=O)c1ccc(N)cc1.Cl.Cl [compound 16]	3.24 ± 0.88	1 to 9.99		
Cl.Cl.N=C(N)c1ccc(C(=O)NCCCNC(=O)c2ccc(C(=N)N)cc2)cc1 [compound 17, N,N’-Propane-1,3-diylbis(4-amidinobenzamide) dihydrochloride]	1.53 ± 0.9	1 to 9.99		
Cl.Cl.N=C(N)c1ccc(C(=O)NCCCCNC(=O)c2ccc(C(=N)N)cc2)cc1 [compound 18, N,N’-Butane-1,4-diylbis(4-amidinobenzamide) dihydrochloride]	1.85 ± 0.01	1 to 9.99		
Cl.Cl.N=C(N)c1ccc(C(=O)NCCCCCNC(=O)c2ccc(C(=N)N)cc2)cc1 [compound 19, N,N’-Pentane-1,5-diylbis(4-amidinobenzamide) dihydrochloride]	7.4 ± 0.22	1 to 9.99		
Cl.Cl.N=C(N)c1ccc(C(=O)NCCCCCCNC(=O)c2ccc(C(=N)N)cc2)cc1 [compound 20, N,N’-Hexane-1,6-diylbis(4-amidinobenzamide) dihydrochloride]	4.9 ± 1.2	1 to 9.99		
N=C(N)c1ccc(OCCCCCOc2ccc(C(=N)N)cc2)cc1 [pentamidine, reference compound]	0.3			500
